# Results as given in ChEMBL document CHEMBL1795299, “Pyrrolo[2,3-c]azepine derivatives: a new class of potent protein tyrosine phosphatase 1B inhibitors” (Bioorg Med Chem Lett, 2011).
# pIC50: −log10 of the molar value. Calls of active or inactive are those of the source. No cut-off for these calls is given here.
# Target: T1, Tyrosine-protein phosphatase non-receptor type 1 (Homo sapiens, UniProt P18031)
# T1 sequence (P18031 whole entry): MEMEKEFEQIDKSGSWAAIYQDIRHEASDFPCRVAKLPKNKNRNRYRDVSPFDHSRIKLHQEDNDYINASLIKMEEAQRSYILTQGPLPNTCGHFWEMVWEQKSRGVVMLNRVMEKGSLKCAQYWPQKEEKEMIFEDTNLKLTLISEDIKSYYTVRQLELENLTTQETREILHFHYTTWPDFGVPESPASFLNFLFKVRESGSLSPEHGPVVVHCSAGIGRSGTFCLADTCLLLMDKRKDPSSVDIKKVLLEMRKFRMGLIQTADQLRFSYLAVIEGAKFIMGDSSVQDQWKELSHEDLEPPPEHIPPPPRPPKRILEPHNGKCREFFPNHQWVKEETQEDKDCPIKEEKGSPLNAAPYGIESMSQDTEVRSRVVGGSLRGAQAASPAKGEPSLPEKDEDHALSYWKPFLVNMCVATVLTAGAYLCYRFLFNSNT
# Experiment: Inhibition of human recombinant PTP1B assessed as inhibition of para-nitrophenyl phosphate to para-nitrophenol conversion by spectrophotometry
# In short: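 Recombinant human GST-PTP1B, from E. coli BL21 pellets purified on a GST bead column, converts pNPP to p-nitrophenol, measured at 405 nm. Compounds were dissolved in 100% DMSO and tested over a dose series. IC50 came from a sigmoidal dose-response curve with variable slope. BPV(phen) served as the reference.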
row,pIC50,Compound
1,4.86,COc1ccc(-c2ccc(Cn3c4c(c5ccccc53)C(=O)CCNC4=O)cc2)cc1
2,4.79,CCCCOc1ccc(-c2ccc(Cn3ccc4c3C(=O)NCCC4=O)cc2)cc1
3,4.83,COc1ccc(-c2ccc(Cn3ccc4c3C(=O)NCC/C4=N\Nc3ccccn3)cc2)cc1

# Target: T2, Tyrosine-protein phosphatase non-receptor type 1 (Homo sapiens) (UniProt P18031)
# T2 sequence (whole entry): T1 sequence (P18031 whole entry)
# Experiment: Inhibition of human recombinant PTP1B assessed as inhibition of para-nitrophenyl phosphate to para-nitrophenol conversion at 100 uM by spectrophotometry
# In short: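 GST-tagged human PTP1B, expressed in E. coli BL21 and purified on GST beads, hydrolyses pNPP to p-nitrophenol, read as absorbance at 405 nm. Compounds were dissolved in 100% DMSO, and the inhibitory rate was recorded. BPV(phen) served as the reference.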
row,Compound,inhibition
1,Nc1cccc(-c2ccc(Cn3ccc4c3C(=O)NCCC4=O)cc2)c1,inactive
2,O=C1CCNC(=O)c2c1ccn2-c1ccc(C(F)(F)F)cc1,inactive
3,O=C1CCNC(=O)c2c1ccn2Cc1ccc(-c2cccc(O)c2)cc1,inactive
4,N#Cc1ccccc1-c1ccc(Cn2ccc3c2C(=O)NCCC3=O)cc1,inactive
5,O=C1CCNC(=O)c2c1ccn2Cc1ccc(-c2ccccc2)cc1,inactive
6,COc1ccc(-c2ccc(Cn3c4c(c5ccccc53)C(=O)CCNC4=O)cc2)cc1,Active
7,O=C1CCNC(=O)c2c1ccn2Cc1ccccc1,inactive
8,O=C1CCNC(=O)c2c1ccn2-c1ccc(-c2ccccc2)cc1,inactive
9,O=C1CCNC(=O)c2c1ccn2Cc1ccc(-c2ccc(O)cc2)cc1,Active
10,COc1ccc(-c2ccc(Cn3ccc4c3C(=O)N(C)CCC4=O)cc2)cc1,Active
11,O=C1NCC=Cc2ccn(Cc3ccccc3)c21,inactive
12,COc1ccc(-c2ccc(Cn3ccc4c3C(=O)NCCC4=O)cc2)cc1,Active
13,O=C1CCN(Cc2ccccc2)C(=O)c2c1ccn2Cc1ccccc1,inactive
14,CC(=O)c1ccc(-n2ccc3c2C(=O)NCCC3=O)cc1,inactive
15,O=C1NCCC(O)c2ccn(Cc3ccc(-c4ccccc4)cc3)c21 (centres undefined),inactive
16,COc1ccc(-c2ccc(Cn3ccc4c3C(=O)NCC/C4=N\Nc3ccccn3)cc2)cc1,Active
17,O=C1CCNC(=O)c2[nH]ccc21,Active
18,COc1ccc(-n2ccc3c2C(=O)NCCC3=O)cc1,inactive

# Second part, the molecule after the results:
row,inhibition,Compound
1,inactive,CCc1ccc(-n2ccc3c2C(=O)NCCC3=O)cc1
2,inactive,O=C1NCCC(O)c2ccn(Cc3ccccc3)c21 (centres undefined)
3,inactive,O=C1c2c(ccn2Cc2ccccc2)/C(=N/O)CCN1Cc1ccccc1
4,inactive,O=C1CCNC(=O)c2c1ccn2-c1ccccc1
5,Active,CCCCOc1ccc(-c2ccc(Cn3ccc4c3C(=O)NCCC4=O)cc2)cc1
6,Active,CCCOc1ccc(-c2ccc(Cn3ccc4c3C(=O)NCCC4=O)cc2)cc1
7,Active,Cc1ccc(-c2ccc(Cn3ccc4c3C(=O)NCCC4=O)cc2)cc1
8,inactive,NC(=O)c1ccccc1-c1ccc(Cn2ccc3c2C(=O)NCCC3=O)cc1
